This is an account of results in publication PMC5599134 (Structure (London, England : 1993), 2017).

Ends that are not written are not given here.

Series [1] concerns DHHC17. In words: Autoacylation of DHHC17 in 17-ODYA metabolic labeling. It is filed as cell-based, human. Particulars: HEK-293T, click chemistry. The procedure, abridged:
(§1)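 HEK-293T cells (DMEM, 10% FBS, 37°C, 5% CO2) co-transfected with 2 μg GFP-DHHC17 (wild type or mutants) and 0.5 μg EGFP-Snap25b, cysteine-less C4A or empty vector, using PEI-max. At 24 h, cells given serum-free DMEM with 100 μM 17-ODYA for 4 h at 37°C, then lysed in dodecylmaltoside buffer. Click reaction with rhodamine azide/CuSO4/TCEP/TBTA for 1 h at room temperature. In-gel rhodamine fluorescence; anti-GFP and anti-Snap25b blots; bands quantitated.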

Series [2] relates to Snap25b. It is filed as cell-based, human. Particulars: HEK-293T, 100 μM 17-ODYA, 4 h, 37°C; Rhodamine-azide click; n=3. A digest of the protocol: as §1
For series [3], the system named is Snap25b-WT. The series can be described thus: In vitro palmitate transfer from NBD-palmitoyl-CoA to Snap25b. Particulars: both in absence and presence of purified Snap25b-WT. It counts as biochemical, human.
For series [4], the target named is Snap25b-C4A (cysteine-less mutant), full length (human) (UniProt P60880). In words: ITC. In general terms: ITC needs no label: the signal is the heat of the interaction.
For series [5], the target named is Snap25b_(111–120) peptide (human). The series can be described thus: ITC.
The subject of series [6] is Snap25b-WT. The series can be described thus: Co2+ affinity pull-down of GFP-Snap25b-WT by DHHC17 mutants in HEK-293T cells. It is filed as cell-based, human. Particulars: 24 h co-transfection, Co2+ (Talon) pull down, gel-densitometry.
The target of series [7] is T1, ANK17 domain of DHHC17 (Homo sapiens, UniProt Q8IUH5).
T1 sequence (Q8IUH5 50-288): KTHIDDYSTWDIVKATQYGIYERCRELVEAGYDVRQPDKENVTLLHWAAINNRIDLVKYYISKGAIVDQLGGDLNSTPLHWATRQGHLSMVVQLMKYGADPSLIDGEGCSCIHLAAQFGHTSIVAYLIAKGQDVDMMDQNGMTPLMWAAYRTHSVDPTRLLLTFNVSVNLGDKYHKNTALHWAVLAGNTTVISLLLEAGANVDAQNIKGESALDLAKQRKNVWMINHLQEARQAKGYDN
In words: ITC titration of ANK17-WT with Snap25b species. It is filed as binding. Particulars: for effect of alanine mutation in Snap25b on binding to ANK17 (in words): ITC, ANK17-WT titrated into Snap25b mutants, 25°C, 1X PBS 1 mM DTT.

Series [8] addresses Snap25b (Synaptosomal-associated protein 25), wild type, full length (human) (UniProt P60880). In words: ITC.
Series [9] deals with wild-type Htt. The series can be described thus: ITC titration of ANK17-W130A into MBP-Htt1–548. It counts as binding. Particulars: titrated into MBP-Htt1–548, 25°C, 1X PBS 1 mM DTT.
The subject of series [10] is Snap25b-WT. The series can be described thus: ITC titration of ANK17 mutants into full-length Snap25b-WT. It counts as binding, human. Particulars: ANK17 mutants titrated into Snap25b-WT, 25°C, 1X PBS 1 mM DTT.
Series [11] in a line: Size exclusion chromatography. It counts as physicochemical. Particulars: Superdex-200. The procedure, abridged:
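His-tagged protein expressed in E. coli BL21(DE3)-Gold and Ni-NTA purified. Spun at 21000 × g for 20 min at 4°C, then about 200 μL injected onto Superdex-200. Column buffer was 50mM Tris-HCl, 50mM NaCl, 5% glycerol, 1mM DTT for crystallization, or 1X PBS pH 7.4 with 1 mM DTT for ITC. Peak fractions pooled.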
Background: In gel filtration, larger molecules generally elute earlier.

For series [12], the system named is Snap25b. Particulars: palmitoylated enzyme intermediate; ref Greaves et al., 2017; cited from earlier work.

On to “DHHC17: full length human DHHC17 palmitoyltransferase (NP_056151)”, for which, in series [1], the “autoacylation (in words)” value is given as “did not detect any autoacylation”. In [2], the “S-acylation (palmitate transfer) of Snap25b (in words)” value (“S-acylation (palmitate transfer)” for short) is on record as “readily transfers palmitate to Snap25b”. Moreover, the “autopalmitoylation with or without Snap25b (in words)” value in series [3] is “does not appear to get autopalmitoylated to appreciable levels”.

As a reminder, the Kd is the concentration at which binding is half-saturated. A low value points to a tighter complex. Consider “ankyrin repeat domain of Human DHHC17 (ANK17), wild type (domain or fragment)”, for which the Kd in [4] worked out at 3 µM; in [5] it was 11 µM.

As to “W130A: full length DHHC17 mutant W130A (GFP fusion)”, the “amount of Snap25b pulled down by DHHC17 mutant (in words)” value in [6] is on record as “largest decrease in affinity”. Moreover, the “S-acylation (palmitate transfer)” value in [2] is “severely reduced levels of palmitoylation”.

In the case of “V113A: Snap25b alanine mutant V113A (GFP fusion in pull-down)”, the “effect of alanine mutation in Snap25b on binding to ANK17 (in words)” value in series [7] is “followed by the V113A and Q116A”.

With “mutation to phenylalanine: full length DHHC17 with W130 mutated to phenylalanine”, the “S-acylation (palmitate transfer)” value in series [2] was “loss of function of W130A can be recovered”.

GVVASQPARV [Snap25b111–120] returned a Kd in series [7] of about 11 µM.

The molecule ANK17-Y67A (domain or fragment) yielded a fold reduction of affinity against ANK17-WT in [8] of 5 fold.

With “N100A: full length DHHC17 mutant N100A (GFP fusion)”, the “amount of Snap25b pulled down by DHHC17 mutant (in words)” value in series [6] is “largest decrease in affinity”. In addition, in [2], the “S-acylation (palmitate transfer)” value was “severely reduced levels of palmitoylation”.

With “P117A: Snap25b alanine mutant P117A (GFP fusion in pull-down)”, the “effect of alanine mutation in Snap25b on binding to ANK17 (in words)” value was “largest reduction in binding affinity” in series [7]; “showed only marginal heat of binding and we could not obtain any fitting of the integrated heats” in [7] (listed as Snap25b-P117A).

B1: ANK17-W130A: ANK17 with alanine substitution at position W130 (protein, UniProt Q8IUH5 50-288, looked up, variant W130A)
chain: KTHIDDYSTWDIVKATQYGIYERCRELVEAGYDVRQPDKENVTLLHWAAINNRIDLVKYYISKGAIVDQLGGDLNSTPLHAATRQGHLSMVVQLMKYGADPSLIDGEGCSCIHLAAQFGHTSIVAYLIAKGQDVDMMDQNGMTPLMWAAYRTHSVDPTRLLLTFNVSVNLGDKYHKNTALHWAVLAGNTTVISLLLEAGANVDAQNIKGESALDLAKQRKNVWMINHLQEARQAKGYDN
modifications: ankyrin repeat domain
In the case of B1, the “binding of ANK17 mutant to wild-type Htt (in words)” value in series [9] is given as “no discernible signs of binding to wild-type Htt”. In addition, the “effect of alanine mutation in ANK17 on binding to full-length Snap25b (in words)” value in series [10] is “showed only heat of dilution”.

B2: ANK17: cytoplasmic ankyrin repeat domain of human DHHC17, residues K50 to D288 (protein, UniProt Q8IUH5 50-288, looked up, fragment)
chain: KTHIDDYSTWDIVKATQYGIYERCRELVEAGYDVRQPDKENVTLLHWAAINNRIDLVKYYISKGAIVDQLGGDLNSTPLHWATRQGHLSMVVQLMKYGADPSLIDGEGCSCIHLAAQFGHTSIVAYLIAKGQDVDMMDQNGMTPLMWAAYRTHSVDPTRLLLTFNVSVNLGDKYHKNTALHWAVLAGNTTVISLLLEAGANVDAQNIKGESALDLAKQRKNVWMINHLQEARQAKGYDN
modifications: ankyrin repeat domain
As to B2, the “size exclusion peak homogeneity (in words)” value in [11] is “homogenous and monodisperse peaks”.

B3: DHHC17-C467S: mutation of the cysteine of DHHC domain to serine (protein, UniProt Q8IUH5 1-632, looked up, variant C467S)
Palmitoyltransferase ZDHHC17: MQREEGFNTKMADGPDEYDTEAGCVPLLHPEEIKPQSHYNHGYGEPLGRKTHIDDYSTWDIVKATQYGIYERCRELVEAGYDVRQPDKENVTLLHWAAINNRIDLVKYYISKGAIVDQLGGDLNSTPLHWATRQGHLSMVVQLMKYGADPSLIDGEGCSCIHLAAQFGHTSIVAYLIAKGQDVDMMDQNGMTPLMWAAYRTHSVDPTRLLLTFNVSVNLGDKYHKNTALHWAVLAGNTTVISLLLEAGANVDAQNIKGESALDLAKQRKNVWMINHLQEARQAKGYDNPSFLRKLKADKEFRQKVMLGTPFLVIWLVGFIADLNIDSWLIKGLMYGGVWATVQFLSKSFFDHSMHSALPLGIYLATKFWMYVTWFFWFWNDLNFLFIHLPFLANSVALFYNFGKSWKSDPGIIKATEEQKKKTIVELAETGSLDLSIFCSTCLIRKPVRSKHCGVCNRCIAKFDHHSPWVGNCVGAGNHRYFMGYLFFLLFMICWMIYGCISYWGLHCETTYTKDGFWTYITQIATCSPWMFWMFLNSVFHFMWVAVLLMCQMYQISCLGITTNERMNARRYKHFKVTTTSIESPFNHGCVRNIIDFFEFRCCGLFRPVIVDWTRQYTIEYDQISGSGYQLV
B3: in series [2], the “S-acylation (palmitate transfer)” value is reported as “does not show any appreciable transfer”.

B4: DHHC15: DHHC15 palmitoyl transferase (NM_144969), comparison enzyme (protein, UniProt Q96MV8 1-337, looked up)
Palmitoyltransferase ZDHHC15: MRRGWKMALSGGLRCCRRVLSWVPVLVIVLVVLWSYYAYVFELCLVTVLSPAEKVIYLILYHAIFVFFTWTYWKSIFTLPQQPNQKFHLSYTDKERYENEERPEVQKQMLVDMAKKLPVYTRTGSGAVRFCDRCHLIKPDRCHHCSVCAMCVLKMDHHCPWVNNCIGFSNYKFFLQFLAYSVLYCLYIATTVFSYFIKYWRGELPSVRSKFHVLFLLFVACMFFVSLVILFGYHCWLVSRNKTTLEAFCTPVFTSGPEKNGFNLGFIKNIQQVFGDKKKFWLIPIGSSPGDGHSFPMRSMNESQNPLLANEETWEDNEDDNQDYPEGSSSLAVETET
modifications: 10xHis tag
As to B4, the “palmitate transfer to Snap25b (in words)” value in [12] is “capable of transferring palmitate to a protein substrate such as Snap25b”.
